Entries after “also recorded” stand apart in the source; their conditions may differ.
Experiments:
STZ-treated DIO mice = assay: Glycemic control in STZ-treated DIO mice; type: in vivo, mouse; conditions: for glucose AUC during OGTTs on days 7 and 14: oral once daily, LY2881835 30 mg/kg, sitagliptin 3 mg/kg
Summary of the method: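 Male DIO mice aged 5–6 months got IP streptozotocin 50 mg/kg twice in one week. Two weeks later, mice with 9 am glucose of 180–300 mg/dL were randomized by body weight and glucose. Dosing was oral, once daily for 16 days: test compound 30 mg/kg given 30 min and sitagliptin 3 mg/kg 60 min before OGTTs on days 1, 7 and 14. Glucose was sampled at 0–120 min and glucose AUC calculated; 7 per group, with age-matched non-STZ mice included.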

individuals with T2D = conditions: oral, 12 weeks, ref Araki et al. 2012, Burant et al. 2012; cited from earlier work
Zucker fa/fa rats = assay: Glycemic control in fatty Zucker fa/fa rats; type: in vivo, rat; conditions: oral once daily, LY2881835 1 mg/kg, rosiglitazone 3 mg/kg
Summary of the method: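 Male Zucker fa/fa rats aged 2–3 months were acclimated for 2 weeks and randomized by body weight and glucose (n = 6/group). Test compound 1 mg/kg, rosiglitazone 3 mg/kg or vehicle was given orally once daily for 21 days. OGTTs on days 1 and 21 sampled blood at 0, 10, 20, 40 and 60 min, averaging two readings. Age-matched lean rats were included.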

WT mice = assay: OGTT in WT mice; type: in vivo, mouse; conditions: oral 30 mg/kg, 60 min before OGTT, versus vehicle
Summary of the method: (§1)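 Chow-fed male mice aged 2–3 months (WT, GPR40 KO or GPR120 KO) were fasted overnight from about 1600 and randomized at about 0800 by fasting glucose and body weight. Oral test compound 30 mg/kg or vehicle (0.5% methylcellulose, 0.25% Tween-80) was given 60 min before oral glucose 2 g/kg. Tail-blood glucose was read by glucometer at 0, 15, 30, 60 and 120 min, averaging two readings, and analysed by repeated-measures ANOVA.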

hGPR40 = hGPR40 (Homo sapiens, UniProt O14842); assay: Calcium flux assay; type: cell-based
GPR40 KO mice = assay: OGTT in GPR40 KO mice; type: in vivo, mouse; conditions: oral 30 mg/kg, 60 min before OGTT, versus vehicle
Summary of the method: as §1

[1] = system: nuclear hormone receptors, other G-protein-coupled receptors (GPCRs) and enzyme targets; assay: Broad range of assays: nuclear hormone receptors, other GPCRs and enzyme targets; conditions: data not shown
[2] = system: primary islets from WT mice; assay: Insulin secretion from isolated WT mouse islets; type: cell-based; conditions: 11.2 mmol/L glucose, 90 min
Summary of the method: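 Islets came from 2-3-month-old male wild-type C57BL/6 mice and were purified on a Histopaque-1100 gradient. They were exposed to test compound, or linoleic acid as reference ligand, in 11.2 mmol/L glucose. Insulin secretion is expressed as fold over vehicle, analysed by ANOVA with Dunnett's comparison.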

normal ICR mice = assay: IPGTT in lean ICR mice; type: in vivo, mouse
Summary of the method: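 Male ICR mice aged 9-10 weeks were fasted overnight (about 1600 to 0800) and randomized by fasting glucose and body weight. Test compound or vehicle (0.5% methylcellulose/0.25% Tween-80) was given orally 60 min before IP glucose. Serum was sampled at 0, 3, 6 and 15 min and assayed with a Mesoscale rat/mouse insulin kit.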

[3] = Compound exposure in lean mice; type: in vivo, mouse; conditions: single oral dose 10 mg/kg, over 8 h
Summary of the method: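 Male ICR mice; single oral dose in 0.5% methylcellulose/0.25% Tween-80. EDTA-plasma collected by retro-orbital bleed at 0.5, 1, 2, 4 and 8 h post-dose. Total circulating test compound measured by LC-MS.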

[4] = system: primary islets from GPR40 KO mice; assay: Insulin secretion from isolated GPR40 KO mouse islets; type: cell-based; conditions: 11.2 mmol/L glucose, 90 min
Summary of the method: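 Islets from 2–3-month-old male GPR40 KO mice were purified on a Histopaque-1100 gradient and cultured overnight in RPMI-1640 with 10% FBS and antibiotics. They were preincubated 30 min in EBSS with 0.1% BSA and 2.8 mmol/L glucose. Islets were then incubated 90 min with 2.8 or 11.2 mmol/L glucose plus rising test compound levels (6 batches of 4 islets per condition). Linoleic acid and GLP-1(7-36) amide served as controls. Insulin was measured by ECL, expressed as fold over vehicle, and compared by ANOVA with Dunnett's test.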

[5] = system: diet-induced obese (DIO) mice; assay: Glycemic control in DIO mice; type: in vivo, mouse; conditions: oral 10 mg/kg once daily
Summary of the method: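 Male DIO mice aged 5–6 months were acclimated for 2 weeks and randomized by body weight and fasting blood glucose. They received oral test compound at 10 mg/kg or vehicle (0.5% methylcellulose, 0.25% Tween-80) once daily for 15 days, dosed 60 min before oral glucose. OGTTs on days 1 and 15 sampled tail blood at 0, 15, 30, 60 and 120 min by glucometer, averaging two readings.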

Sequence of hGPR40 (O14842 whole entry): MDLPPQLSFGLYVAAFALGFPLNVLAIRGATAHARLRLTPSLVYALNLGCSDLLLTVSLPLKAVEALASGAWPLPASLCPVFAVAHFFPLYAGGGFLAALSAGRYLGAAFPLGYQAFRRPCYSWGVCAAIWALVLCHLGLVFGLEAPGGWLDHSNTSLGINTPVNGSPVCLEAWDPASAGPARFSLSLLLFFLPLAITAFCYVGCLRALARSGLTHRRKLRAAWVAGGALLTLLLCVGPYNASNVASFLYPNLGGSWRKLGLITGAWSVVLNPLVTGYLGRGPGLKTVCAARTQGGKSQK

SMILES: N[C@@H](CC(=O)N1CCn2c(nnc2C(F)(F)F)C1)Cc1cc(F)c(F)cc1F [sitagliptin, reference compound]
- glucose AUC during OGTTs on days 7 and 14 (STZ-treated DIO mice): Results are similar

SMILES: Cc1cc(OCCCS(C)(=O)=O)cc(C)c1-c1cccc(COc2ccc3c(c2)OC[C@H]3CC(=O)O)c1 [TAK‐875]
- HbA1c reduction (individuals with T2D): superior to historical data with DPPIV inhibitors and comparable with that of sulfonylureas

SMILES: CN(CCOc1ccc(CC2SC(=O)NC2=O)cc1)c1ccccn1 (stereo not shown) [rosiglitazone, Rosiglitazone]
- blood glucose during OGTT on day 1 (Zucker fa/fa rats): no glucose lowering

SMILES: CC#C[C@@H](CC(=O)O)c1ccc(OCc2ccc(CN3CCC4(C=Cc5ccccc54)CC3)cc2)cc1 [LY2881835, (3S)‐3‐(4‐{[4‐(1′H‐spiro[indene‐1,4′‐piperidin]‐1′‐ylmethyl)benzyl]oxy}phenyl)hex‐4‐ynoic acid]
- glucose levels during OGTT (WT mice): significant glucose lowering
- EC50 (hGPR40): 164 ± 94 nM
- glucose levels during OGTT (GPR40 KO mice): had no effect on glucose levels
- blood glucose during OGTT after a single treatment (STZ-treated DIO mice; oral 30 mg/kg, day 1): lowered blood glucose
- glucose AUC during OGTTs on days 7 and 14 (STZ-treated DIO mice): Results are similar
- signals in assay systems not expressing GPR40 [1]: No positive signals were detected
- insulin secretion in WT primary islets [2]: statistically significant increase in insulin secretion
- insulin AUC during IPGTT (normal ICR mice; oral 10 mg/kg dose group, versus vehicle): statistically significant enhancement in insulin AUC
- insulin secretion during IPGTT (normal ICR mice; oral 0.3, 1, 3 and 10 mg/kg, 60 min before IP glucose 2 g/kg): clear dose‐dependent enhancement in insulin secretion
- plasma concentration time course [3]: peaked and remained elevated at 15, 30, and 60 min followed by a slight decrease in levels throughout the 8 h study
- insulin secretion in GPR40 KO primary islets [4]: Enhanced insulin secretion was absent; also recorded: No insulin secretion
- hypoglycemia [5]: no evidence of hypoglycemia was observed
- fasting glucose levels at time 0 of the OGTTs ([5]; 60 min after administration): significantly reduced
- glucose levels during OGTTs ([5]; OGTTs on days 1 and 15): Significant reductions in glucose levels

SMILES: CCCCC/C=C\C/C=C\CCCCCCCC(=O)O [linoleic acid, reference compound]
- insulin secretion in GPR40 KO primary islets [4]: a reduction in insulin secretion was seen
- insulin secretion in GPR40 KO primary islets ([4]; listed as LA): No insulin secretion
